Assay results from ChEMBL document CHEMBL1124242, “Renin inhibitors. Dipeptide analogues of angiotensinogen utilizing a dihydroxyethylene transition-state mimic at the scissile bond to impart greater inhibitory potency” (J Med Chem, 1988).
Where a SMILES comes first, the peptide text is derived from it. [ ]: non-standard residue; d: D form. The star is where a group is joined. Leu(ol) = CC(C)C[C@H](N)CO; Boc = CC(C)(C)OC(=O)*

Legend:
Renin [1] = biological target: T1, Renin (Homo sapiens, UniProt P00797); assay: In vitro inhibitory activity was tested against purified human renal renin
T1 sequence (P00797 whole entry): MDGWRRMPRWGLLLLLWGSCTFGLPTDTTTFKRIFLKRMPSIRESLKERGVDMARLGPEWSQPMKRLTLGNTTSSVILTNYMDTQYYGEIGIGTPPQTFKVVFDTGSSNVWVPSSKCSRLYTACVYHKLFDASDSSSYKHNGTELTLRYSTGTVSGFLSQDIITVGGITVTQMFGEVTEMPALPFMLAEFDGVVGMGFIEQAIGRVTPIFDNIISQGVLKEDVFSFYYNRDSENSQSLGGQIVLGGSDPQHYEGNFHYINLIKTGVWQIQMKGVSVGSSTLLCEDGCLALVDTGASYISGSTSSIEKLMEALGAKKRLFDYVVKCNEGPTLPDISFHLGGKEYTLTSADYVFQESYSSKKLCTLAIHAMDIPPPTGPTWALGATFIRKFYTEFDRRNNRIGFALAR

Cathepsin D (Bos taurus) = biological target: T2, Cathepsin D (Bos taurus) (UniProt P80209); assay: In vitro Inhibitory activity against Bovine cathepsin D at 10e-5 (M)
T2 sequence (whole entry): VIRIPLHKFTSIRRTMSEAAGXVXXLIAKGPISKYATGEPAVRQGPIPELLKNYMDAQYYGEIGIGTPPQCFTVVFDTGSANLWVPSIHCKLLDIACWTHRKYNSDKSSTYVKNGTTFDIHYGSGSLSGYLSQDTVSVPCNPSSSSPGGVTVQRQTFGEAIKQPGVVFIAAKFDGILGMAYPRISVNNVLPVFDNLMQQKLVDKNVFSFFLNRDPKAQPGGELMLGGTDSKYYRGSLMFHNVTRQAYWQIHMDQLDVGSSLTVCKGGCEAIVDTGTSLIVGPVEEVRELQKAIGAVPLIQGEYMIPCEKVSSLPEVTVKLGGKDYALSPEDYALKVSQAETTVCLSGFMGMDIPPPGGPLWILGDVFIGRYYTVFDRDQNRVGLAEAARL
Outline: (§1)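 Assayed against purified porcine pepsin or bovine cathepsin D by a method described previously. Results given as percent inhibition at 10^-5 M.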

[2] = biological target: T3, Gastricsin (Homo sapiens) (UniProt P20142); assay: In vitro Inhibitory activity against human Gastricsin at 10e-5 (M)
T3 sequence (whole entry): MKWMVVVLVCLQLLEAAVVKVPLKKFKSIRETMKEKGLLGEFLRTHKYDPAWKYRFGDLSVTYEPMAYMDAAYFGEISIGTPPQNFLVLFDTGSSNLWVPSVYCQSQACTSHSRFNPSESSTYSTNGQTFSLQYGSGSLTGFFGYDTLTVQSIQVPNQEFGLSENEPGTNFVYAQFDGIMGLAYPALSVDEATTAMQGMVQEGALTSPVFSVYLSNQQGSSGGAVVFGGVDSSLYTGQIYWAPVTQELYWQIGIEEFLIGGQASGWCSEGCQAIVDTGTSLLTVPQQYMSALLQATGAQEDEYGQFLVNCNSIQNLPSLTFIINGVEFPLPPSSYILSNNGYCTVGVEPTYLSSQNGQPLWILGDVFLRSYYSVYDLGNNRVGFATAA
Outline: (§2)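 Human gastricsin and pepsin isolated from gastric juice by IRC-50 ion exchange with pH elution. Hemoglobin substrate; gastricsin run at pH 3.1, pepsin at pH 2.0. After trichloroacetic acid precipitation, supernatant absorbance read at 280 nm. Results given as percent inhibition at 10^-5 M.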

Pepsin A (Homo sapiens) = Pepsin A (Homo sapiens) (UniProt P0DJD9); assay: In vitro inhibitory activity against Human pepsin at 10e-5 M; outline: as §2
Renin (Homo sapiens) [3] = biological target: T4, Renin (Homo sapiens) (UniProt P00797); assay: In vitro Inhibitory activity against Renin at 10e-9 (M)
T4 sequence (whole entry): T1 sequence (P00797 whole entry)
Outline: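 Purified human renin, procedure as reported earlier. Results given as percent inhibition at 10^-9 M.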

Pepsin A (Sus scrofa) = Pepsin A (Sus scrofa) (UniProt P00791); assay: In vitro Inhibitory activity against porcine Pepsin at 10e-5 (M); outline: as §1
Renin [4] = biological target: T1, Renin; assay: In vitro inhibitory activity against renin
Renin (Homo sapiens) [5] = biological target: T4, Renin (Homo sapiens); assay: In vitro inhibitory activity against renin at 10e-6 (M)
Renin (Homo sapiens) [6] = biological target: T4, Renin (Homo sapiens); assay: In vitro inhibitory activity against renin at 10e-5 M

Sequence of Pepsin A (Homo sapiens) (P0DJD9 whole entry, looked up): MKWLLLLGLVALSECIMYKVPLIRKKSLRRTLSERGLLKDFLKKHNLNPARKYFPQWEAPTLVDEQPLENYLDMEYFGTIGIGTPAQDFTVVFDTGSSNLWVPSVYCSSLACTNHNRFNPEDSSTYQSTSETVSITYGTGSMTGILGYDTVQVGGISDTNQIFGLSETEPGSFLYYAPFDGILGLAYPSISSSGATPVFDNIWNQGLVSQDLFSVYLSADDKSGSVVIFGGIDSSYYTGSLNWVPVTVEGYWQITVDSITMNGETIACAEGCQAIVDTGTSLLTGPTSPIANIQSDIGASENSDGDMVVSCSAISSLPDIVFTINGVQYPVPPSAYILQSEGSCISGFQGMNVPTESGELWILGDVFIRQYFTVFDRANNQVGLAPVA
Sequence of Pepsin A (Sus scrofa) (P00791 whole entry, looked up): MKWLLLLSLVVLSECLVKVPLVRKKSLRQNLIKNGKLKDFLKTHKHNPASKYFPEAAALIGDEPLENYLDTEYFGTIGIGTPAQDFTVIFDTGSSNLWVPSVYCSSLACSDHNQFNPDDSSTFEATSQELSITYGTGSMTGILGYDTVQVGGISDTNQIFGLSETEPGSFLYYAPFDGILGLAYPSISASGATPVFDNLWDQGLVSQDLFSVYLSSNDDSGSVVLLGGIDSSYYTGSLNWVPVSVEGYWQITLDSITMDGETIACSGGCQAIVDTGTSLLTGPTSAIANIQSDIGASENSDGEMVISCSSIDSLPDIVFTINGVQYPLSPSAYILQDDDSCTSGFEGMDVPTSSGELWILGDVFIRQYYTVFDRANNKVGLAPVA

## CC(C)C[C@H](O)[C@H](O)[C@H](CC1CCCCC1)NC(=O)[C@H](Cc1c[nH]cn1)NC(=O)[C@H](Cc1ccccc1)NC(=O)CC(C)(C)C
Renin [1]
  IC50: 1 nM

## CC(C)CN[C@@H](Cc1ccccc1)C(=O)N[C@@H](Cc1c[nH]cn1)C(=O)N[C@@H](CC1CCCCC1)[C@@H](O)[C@@H](O)CC(C)C
Renin [1]
  IC50: 0.3 nM

## CC[C@H](O)[C@H](O)[C@H](CC1CCCCC1)NC(=O)[C@H](Cc1c[nH]cn1)NC(=O)[C@H](Cc1ccccc1)NC(=O)OC(C)(C)C
Renin [1]
  IC50: 0.6 nM

## CCOC(=O)N[C@@H](Cc1ccccc1)C(=O)N[C@@H](CC(C)C)C(=O)N[C@@H](CC1CCCCC1)[C@@H](O)[C@@H](O)CC(C)C
Cathepsin D (Bos taurus)
  inhibition: 23%
[2]
  inhibition: 7%
Pepsin A (Homo sapiens)
  inhibition: 11%
Renin [1]
  IC50: 0.3 nM
Renin (Homo sapiens) [3]
  inhibition: 71%
Pepsin A (Sus scrofa)
  inhibition: 32%

## CC(C)C[C@H](O)[C@H](O)[C@H](CC1CCCCC1)NC(=O)[C@H](Cc1c[nH]cn1)NC(=O)[C@H](Cc1cccc2ccccc12)NC(=O)OC(C)(C)C
Cathepsin D (Bos taurus)
  inhibition: 0%
Pepsin A (Sus scrofa)
  inhibition: 0%

## CC(C)CC[C@H](O)[C@H](CC(C)C)NC(=O)[C@H](Cc1c[nH]cn1)NC(=O)[C@H](Cc1ccccc1)NC(=O)OC(C)(C)C
Renin [1]
  IC50: 1500 nM

## CCOC(=O)N[C@@H](Cc1cccc2ccccc12)C(=O)N[C@@H](CC(C)C)C(=O)N[C@@H](CC1CCCCC1)[C@@H](O)[C@@H](O)CC(C)C
Renin [1]
  IC50: 0.25 nM

## CCOC(=O)N[C@@H](Cc1ccccc1)C(=O)N[C@@H](CC(C)C)C(=O)N[C@@H](CC1CCCCC1)[C@@H](O)[C@@H](O)CC
Renin [1]
  IC50: 1.1 nM

## CC(C)C[C@H](NC(=O)[C@H](Cc1c[nH]cn1)NC(=O)[C@H](Cc1cccc2ccccc12)NC(=O)OCc1ccccc1)[C@@H](O)CCO
Renin [4]
  IC50: 6.4 µM
Renin (Homo sapiens) [5]
  inhibition: 63%

## CC(C)CC[C@H](O)[C@H](O)[C@H](CC1CCCCC1)NC(=O)[C@H](Cc1c[nH]cn1)NC(=O)[C@H](Cc1ccccc1)NC(=O)OC(C)(C)C
Renin [1]
  IC50: 4 nM

## CC(C)C[C@H](NC(=O)[C@H](Cc1c[nH]cn1)NC(=O)[C@H](Cc1ccccc1)NC(=O)OC(C)(C)C)[C@@H](O)[C@@H](O)CC(C)C
Renin [1]
  IC50: 11 nM

## CC(C)C[C@H](NC(=O)[C@H](C)NC(=O)[C@H](Cc1ccccc1)NC(=O)OC(C)(C)C)[C@@H](O)CCO
Renin (Homo sapiens) [6]
  inhibition: 13%

## CC(C)C[C@H](NC(=O)[C@H](C)NC(=O)[C@H](Cc1ccccc1)NC(=O)OC(C)(C)C)[C@@H](O)CO
Renin [4]
  IC50: 4 µM
Renin (Homo sapiens) [6]
  inhibition: 65%

## CC(C)C[C@@H](CO)NC(=O)[C@H](C)NC(=O)[C@H](Cc1ccccc1)NC(=O)OC(C)(C)C (Boc-Phe-Ala-[Leu(ol)])
Renin (Homo sapiens) [6]
  inhibition: 9%

## CC(C)C[C@H](NC(=O)[C@H](Cc1c[nH]cn1)NC(=O)[C@H](Cc1cccc2ccccc12)NC(=O)OCc1ccccc1)[C@@H](O)CO
Renin (Homo sapiens) [5]
  inhibition: 52%

## CC(C)C[C@H](O)[C@H](O)[C@H](CC1CCCCC1)NC(=O)[C@H](Cn1cccn1)NC(=O)[C@H](Cc1ccccc1)NC(=O)OC(C)(C)C
Renin [1]
  IC50: 1 nM

## CC(C)C[C@H](NC(=O)[C@H](Cc1ccccc1)NC(=O)OC(C)(C)C)C(=O)N[C@@H](CC1CCCCC1)[C@@H](O)[C@@H](O)CC(C)C
Renin [1]
  IC50: 0.5 nM

## CCOC(=O)N[C@@H](CC(C)C)C(=O)N[C@@H](Cc1c[nH]cn1)C(=O)N[C@@H](CC1CCCCC1)[C@@H](O)[C@@H](O)CC
Renin [1]
  IC50: 10 nM

## CC(C)C[C@H](O)[C@H](O)[C@H](CC1CCCCC1)NC(=O)[C@H](Cc1c[nH]cn1)NC(=O)[C@H](Cc1ccccc1)NC(=O)C1CCCCC1
Renin [1]
  IC50: 0.7 nM

## CCOC(=O)N[C@@H](Cc1ccccc1)C(=O)N[C@@H](Cc1ccccc1)C(=O)N[C@@H](CC1CCCCC1)[C@@H](O)[C@@H](O)CC(C)C
Renin [1]
  IC50: 1 nM

## CC(C)C[C@H](O)[C@H](O)[C@H](CC1CCCCC1)NC(=O)[C@H](Cc1ccccc1)NC(=O)[C@H](Cc1ccccc1)NC(=O)OC(C)(C)C
Cathepsin D (Bos taurus)
  inhibition: 0%
Pepsin A (Sus scrofa)
  inhibition: 10%

## C[C@H](NC(=O)[C@H](Cc1ccccc1)NC(=O)OC(C)(C)C)C(=O)N[C@H](CO)CC1CCCCC1
Renin [4]
  IC50: 4 µM
Renin (Homo sapiens) [6]
  inhibition: 73%

## CC(C)C[C@H](O)[C@H](O)[C@H](CC1CCCCC1)NC(=O)[C@H](Cc1c[nH]cn1)NC(=O)[C@H](Cc1ccccc1)NC(=O)OC(C)(C)C
Cathepsin D (Bos taurus)
  inhibition: 0%
[2]
  inhibition: 0%
Pepsin A (Homo sapiens)
  inhibition: 0%
Renin [1]
  IC50: 35 nM
Renin (Homo sapiens) [3]
  inhibition: 33%
Pepsin A (Sus scrofa)
  inhibition: 0%

## COc1ccc(C[C@H](NC(=O)OC(C)(C)C)C(=O)N[C@@H](Cc2c[nH]cn2)C(=O)N[C@@H](CC2CCCCC2)[C@@H](O)[C@@H](O)CC(C)C)cc1
Renin [1]
  IC50: 1 nM

## CCOC(=O)N[C@@H](Cc1ccccc1)C(=O)N[C@@H](Cc1c[nH]cn1)C(=O)N[C@@H](CC1CCCCC1)[C@@H](O)[C@@H](O)CC
Renin [1]
  IC50: 0.5 nM

## CC(C)C[C@H](O)[C@H](O)[C@H](CC1CCCCC1)NC(=O)[C@H](Cc1c[nH]cn1)NC(=O)[C@H](C)NC(=O)OC(C)(C)C
Renin [1]
  IC50: 200 nM

## CCOC(=O)N[C@@H](Cc1ccc(I)cc1)C(=O)N[C@@H](CC(C)C)C(=O)N[C@@H](CC1CCCCC1)[C@@H](O)[C@@H](O)CC(C)C
Renin [1]
  IC50: 2.5 nM

## CC(C)CC[C@H](O)[C@H](CC1CCCCC1)NC(=O)[C@H](Cc1c[nH]cn1)NC(=O)[C@H](Cc1ccccc1)NC(=O)OC(C)(C)C
Renin [1]
  IC50: 10 nM

## CC(C)COC(=O)N[C@@H](Cc1ccccc1)C(=O)N[C@@H](Cc1c[nH]cn1)C(=O)N[C@@H](CC1CCCCC1)[C@@H](O)[C@@H](O)CC(C)C
Renin [1]
  IC50: 1 nM

## CCOC(=O)N[C@@H](CC(C)C)C(=O)N[C@@H](Cc1c[nH]cn1)C(=O)N[C@@H](CC1CCCCC1)[C@@H](O)[C@@H](O)CC(C)C
Cathepsin D (Bos taurus)
  inhibition: 0%
[2]
  inhibition: 0%
Pepsin A (Homo sapiens)
  inhibition: 0%
Renin [1]
  IC50: 2 nM
Renin (Homo sapiens) [3]
  inhibition: 3%
Pepsin A (Sus scrofa)
  inhibition: 0%

## CC(C)C[C@H](O)[C@H](O)[C@H](CC1CCCCC1)NC(=O)[C@H](Cc1c[nH]cn1)NC(=O)[C@H](CC1C=NC=N1)NC(=O)OC(C)(C)C (some centres undefined)
Renin [1]
  IC50: 55 nM

## CCOC(=O)N[C@@H](Cc1ccc(OC)cc1)C(=O)N[C@@H](CC(C)C)C(=O)N[C@@H](CC1CCCCC1)[C@@H](O)[C@@H](O)CC(C)C
Renin [1]
  IC50: 0.2 nM

## C[C@H](NC(=O)[C@H](Cc1ccccc1)NC(=O)OC(C)(C)C)C(=O)N[C@@H](CC1CCCCC1)[C@@H](O)CO
Renin [4]
  IC50: 0.35 µM
Renin (Homo sapiens) [6]
  inhibition: 98%

## CC(C)C[C@H](NC(=O)OC(C)(C)C)C(=O)N[C@@H](Cc1c[nH]cn1)C(=O)N[C@@H](CC1CCCCC1)[C@@H](O)[C@@H](O)CC(C)C
Cathepsin D (Bos taurus)
  inhibition: 0%
[2]
  inhibition: 0%
Pepsin A (Homo sapiens)
  inhibition: 0%
Pepsin A (Sus scrofa)
  inhibition: 0%

## CC(C)C[C@@H](CCO)NC(=O)[C@H](C)NC(=O)[C@H](Cc1ccccc1)NC(=O)OC(C)(C)C
Renin (Homo sapiens) [6]
  inhibition: 0%

## CC(C)C[C@@H](C=O)NC(=O)[C@H](C)NC(=O)[C@H](Cc1ccccc1)NC(=O)OC(C)(C)C (Boc-Phe-Ala-Leu-aldehyde)
Renin (Homo sapiens) [6]
  inhibition: 49%

## CC(C)C[C@H](O)[C@H](O)[C@H](CC1CCCCC1)NC(=O)[C@H](C)NC(=O)[C@H](Cc1ccccc1)NC(=O)OC(C)(C)C
Cathepsin D (Bos taurus)
  inhibition: 0%
[2]
  inhibition: 0%
Pepsin A (Homo sapiens)
  inhibition: 0%
Pepsin A (Sus scrofa)
  inhibition: 0%
